Experimental data from different studies.
Target: Serine/threonine-protein kinase MARK2 (MARK2, Homo sapiens, UniProt Q7KZI7)

O=c1[nH]c2ccccc2n1C1CCN(Cc2ccc(-c3[nH]c4cc5ncnc5cc4nc3-c3ccccc3)cc2)CC1 — remaining signal (cell-free assay; 0.5 µM): 92.2%
COc1ncccc1-c1cnn2ccc(N3CCN(C(=O)OC(C)C)CC3)nc12 — remaining binding (binding, competition with immobilised ligand; 1 µM): 80%
Cn1cc(-c2cccc(N3CCc4c(sc5c4CC(C)(C)C5)C3=O)c2CO)cc(Nc2ccncn2)c1=O — inhibition (enzyme activity, inhibitor; 1 µM): 10%
Cc1nn(C)cc1-c1nc2c(N3CCN(Cc4ccc(Cl)cc4)CC3)c(Cl)cnc2[nH]1 — remaining binding (binding, competition with immobilised ligand; 1 µM): 93%
C#Cc1n[nH]c2c(-c3cn([C@@H](C)c4ccccc4)c(=O)[nH]c3=O)cc(F)cc12 — inhibition (enzyme activity, inhibitor; 0.1 µM): 2%
Cn1cncc1[C@](O)(COc1ccc(C#N)cc1-c1ccc(OC(F)(F)F)cc1)c1ccc(C#N)cc1 — remaining binding (cell-free assay, competition with immobilised ligand; 1 µM): 95%
Cn1cc(-c2cc(F)cc(N3CCn4c(cc5c4CCCC5)C3=O)c2CO)cc(Nc2ccc(N3CCN(C4COC4)CC3)cn2)c1=O — inhibition (enzyme activity, inhibitor; 0.1 µM): 14%
C#Cc1n[nH]c2c(-c3cn(C(C)c4ccccn4)c(=O)[nH]c3=O)cc(F)cc12 (stereo not shown) — inhibition (enzyme activity, inhibitor; 1 µM): 5.8%
CC(C)(C)c1cc(C=C(C#N)C#N)cc(Br)c1O — remaining activity (enzyme activity, inhibitor; 0.5 µM): 81.6%
Nc1ncc(-c2nc(N3CCOCC3)nc(N3CCOCC3)n2)c(C(F)F)n1 — remaining binding (binding, competition with immobilised ligand; 10 µM): 77%
